This note sets out measurements from ChEMBL document CHEMBL2157949 (J Med Chem, 2012).

For orientation: IC50 means the concentration that gives 50% inhibition. By Ki is commonly meant a dissociation constant, usually derived from enzyme kinetics or from competition with a known ligand.

For assay [1], the system named is IGROV-1. Put plainly: Growth inhibition of human IGROV1 cells endogenously expressing RFC/FRalpha/PCFT in presence of folic acid incubated for 96 hrs by CellTiter-blue cell viability assay. It is filed as functional, cell-based. To be noted: IGROV-1, 96 h. In general terms: Resazurin is reduced to fluorescent resorufin, in cell work by metabolically active cells.

Assay [2] has as its system IGROV-1. Put plainly: Growth inhibition of human IGROV1 cells endogenously expressing RFC/FRalpha/PCFT incubated for 96 hrs by CellTiter-blue cell viability assay. It is filed as functional, cell-based. To be noted: IGROV-1, 96 h.
Assay [3] has as its system R2. Put plainly: Growth inhibition of Chinese hamster R2 cells expressing human PCFT incubated for 96 hrs by CellTiter-blue cell viability assay. The assay is classed as functional, cell-based, Cricetulus griseus. The conditions noted are these: R2, 96 h. The gist of the method:
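R2/hPCFT4 CHO cells maintained beforehand in folate-free RPMI 1640 with dialyzed FBS, 25 nM LCV and G418. Assay: ~2500–5000 cells/well in folate-free RPMI 1640 (pH 7.2) with 25 nM LCV, 10% dialyzed FBS, antibiotics and L-glutamine, over a range of drug concentrations.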

The nature of assay [4]: Growth inhibition of Chinese hamster PC43-10 cells expressing reduced folate carrier incubated for 96 hrs by CellTiter-blue cell viability assay. The assay is classed as functional, cell-based. To be noted: Cricetulus griseus, PC43-10, 96 h.
Assay [5] has as its target Folate receptor alpha (Homo sapiens) (UniProt P15328). The assay is classed as cell-based. To be noted: CHO.
The subject of assay [6] is KB. Put plainly: Growth inhibition of human KB cells endogenously expressing RFC/FRalpha/PCFT in presence of 50 nM leucovorin incubated for 96 hrs by CellTiter-blue cell viability assay. It is filed as functional, cell-based. The gist of the method: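 KB cells in complete folate-free RPMI 1640 with 10% dialyzed FBS and LCV at 50 nM (versus the standard 2 nM), exposed to a range of antifolate concentrations for up to 96 h. Cell density read by CellTiter-blue fluorescence and normalized to drug-free cells. Representative data from experiments run in duplicate.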

Assay [7] deals with KB. Put plainly: Inhibition of colony formation of human KB cells endogenously expressing RFC/FRalpha/PCFT incubated for 14 days by methylene blue staining based clonogenicty assay. It is filed as functional, cell-based. To be noted: 336 h.
Assay [8] deals with R2. Put plainly: Growth inhibition of Chinese hamster R2 cells deficient in reduced folate carrier and human folate receptor alpha incubated for 96 hrs by CellTiter-blue cell viability assay. It is filed as cell-based, Cricetulus griseus. The conditions noted are these: R2, 96 h.
Assay [9] is described as follows: Growth inhibition of Chinese hamster RT16 cells expressing human folate receptor alpha incubated for 96 hrs by CellTiter-blue cell viability assay. The assay is classed as functional, cell-based. The conditions noted are these: Cricetulus griseus, RT16, 96 h.
The subject of assay [10] is KB. Put plainly: Growth inhibition of human KB cells endogenously expressing RFC/FRalpha/PCFT in presence of 60 uM adenosine incubated for 96 hrs by CellTiter-blue cell viability assay. It is filed as functional, cell-based.
A short description of assay [11]: Growth inhibition of Chinese hamster RT16 cells expressing human folate receptor alpha incubated for 96 hrs in presence of folic acid by CellTiter-blue cell viability assay. The assay is classed as functional, cell-based. To be noted: Cricetulus griseus, RT16, 96 h.
In assay [12] the test system is KB. Put plainly: Growth inhibition of human KB cells endogenously expressing RFC/FRalpha/PCFT in presence of 320 uM 5-amino-4-imidazolecarboxamide incubated for 96 hrs by CellTiter-blue cell viability assay. It is filed as functional, cell-based.
In assay [13] the target is T1, Proton-coupled folate transporter (Homo sapiens, UniProt Q96NT5).
T1 sequence (Q96NT5 whole entry): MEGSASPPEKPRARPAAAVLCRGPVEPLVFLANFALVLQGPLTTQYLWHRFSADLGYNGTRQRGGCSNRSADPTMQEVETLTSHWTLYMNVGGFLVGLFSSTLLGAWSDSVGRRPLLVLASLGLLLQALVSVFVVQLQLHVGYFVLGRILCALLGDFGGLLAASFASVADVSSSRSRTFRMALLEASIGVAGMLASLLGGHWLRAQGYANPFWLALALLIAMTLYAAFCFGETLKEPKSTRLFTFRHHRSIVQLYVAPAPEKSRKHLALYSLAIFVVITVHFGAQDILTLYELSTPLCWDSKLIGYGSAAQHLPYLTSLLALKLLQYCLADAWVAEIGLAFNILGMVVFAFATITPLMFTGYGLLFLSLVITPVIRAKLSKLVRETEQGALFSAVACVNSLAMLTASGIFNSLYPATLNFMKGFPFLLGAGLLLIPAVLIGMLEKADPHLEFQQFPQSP
Put plainly: Inhibition of [3H]MTX transport at human PCFT expressed in Chinese hamster R2 cells at pH 5.5 by Dixon plot. The assay is classed as cell-based. The gist of the method:
(§1)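 R2/hPCFT4 CHO cells grown in spinner flasks, resuspended in HBS at pH 6.8 or MES-buffered saline at pH 5.5. Uptake quenched with ice-cold DPBS and normalized to protein. Mean ± SE, n=4–8.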

The test system of assay [14] is KB. Put plainly: Growth inhibition of human KB cells endogenously expressing RFC/FRalpha/PCFT incubated for 96 hrs by CellTiter-blue cell viability assay. It is filed as functional, cell-based.
Assay [15] has as its system IGROV-1. Put plainly: Growth inhibition of human IGROV1 cells endogenously expressing RFC/FRalpha/PCFT in presence of 60 uM adenosine incubated for 96 hrs by CellTiter-blue cell viability assay. The assay is classed as functional, cell-based.
Assay [16] relates to IGROV-1. Put plainly: Growth inhibition of human IGROV1 cells endogenously expressing RFC/FRalpha/PCFT in presence of 10 uM thymidine incubated for 96 hrs by CellTiter-blue cell viability assay. It is filed as functional, cell-based.
For assay [17], the system named is IGROV-1. Put plainly: Growth inhibition of human IGROV1 cells endogenously expressing RFC/FRalpha/PCFT in presence of 320 uM 5-amino-4-imidazolecarboxamide incubated for 96 hrs by CellTiter-blue cell viability assay. It is filed as functional, cell-based.
Assay [18] deals with KB. Put plainly: Growth inhibition of human KB cells endogenously expressing RFC/FRalpha/PCFT in presence of 10 uM thymidine incubated for 96 hrs by CellTiter-blue cell viability assay. It is filed as functional, cell-based.
Assay [19] concerns the target T1, Proton-coupled folate transporter. Put plainly: Inhibition of [3H]MTX transport at human PCFT expressed in Chinese hamster R2 cells at pH 6.8 by Dixon plot. The assay is classed as cell-based. The procedure, abridged:
as §1

In assay [20] the test system is KB. Put plainly: Growth inhibition of human KB cells endogenously expressing RFC/FRalpha/PCFT in presence of folic acid incubated for 96 hrs by CellTiter-blue cell viability assay. It is filed as functional, cell-based.
Assay [21] relates to R2. Put plainly: Growth inhibition of Chinese hamster R2 cells expressing empty vector control incubated for 96 hrs by CellTiter-blue cell viability assay. The conditions noted are these: Cricetulus griseus, R2, 96 h.
Assay [22] addresses T2, Trifunctional purine biosynthetic protein adenosine-3 (Homo sapiens, UniProt P22102).
T2 sequence (P22102 whole entry): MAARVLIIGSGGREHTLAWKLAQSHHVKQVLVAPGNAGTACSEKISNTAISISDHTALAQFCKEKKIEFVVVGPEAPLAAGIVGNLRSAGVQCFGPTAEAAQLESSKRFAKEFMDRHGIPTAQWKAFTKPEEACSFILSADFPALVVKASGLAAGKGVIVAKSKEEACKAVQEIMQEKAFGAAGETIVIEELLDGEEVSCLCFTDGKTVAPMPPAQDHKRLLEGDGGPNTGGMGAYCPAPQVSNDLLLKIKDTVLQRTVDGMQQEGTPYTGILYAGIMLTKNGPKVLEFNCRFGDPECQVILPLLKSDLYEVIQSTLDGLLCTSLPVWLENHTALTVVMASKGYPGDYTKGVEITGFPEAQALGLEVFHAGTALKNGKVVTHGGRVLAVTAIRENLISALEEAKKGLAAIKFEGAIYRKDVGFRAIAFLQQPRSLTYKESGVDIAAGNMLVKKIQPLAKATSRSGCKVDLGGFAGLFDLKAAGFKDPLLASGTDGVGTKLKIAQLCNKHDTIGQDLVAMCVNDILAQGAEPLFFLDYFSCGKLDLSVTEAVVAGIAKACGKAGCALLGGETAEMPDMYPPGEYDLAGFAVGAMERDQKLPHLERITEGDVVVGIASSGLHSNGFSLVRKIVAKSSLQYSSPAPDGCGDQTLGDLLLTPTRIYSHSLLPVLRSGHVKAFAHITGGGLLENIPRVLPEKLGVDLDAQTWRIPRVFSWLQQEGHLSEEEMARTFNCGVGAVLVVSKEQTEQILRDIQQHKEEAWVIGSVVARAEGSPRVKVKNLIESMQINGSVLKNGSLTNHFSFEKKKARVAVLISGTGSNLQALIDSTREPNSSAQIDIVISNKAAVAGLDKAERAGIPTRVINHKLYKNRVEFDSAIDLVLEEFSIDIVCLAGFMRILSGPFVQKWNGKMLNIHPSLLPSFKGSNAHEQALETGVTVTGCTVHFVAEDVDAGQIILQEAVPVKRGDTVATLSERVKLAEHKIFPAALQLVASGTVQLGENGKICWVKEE
Put plainly: Inhibition of GARFTase in human IGROV1 cells assessed as reduction in [14C]glycine incorporation into [14C]formyl GAR incubated for 15 hrs in complete folate free RPMI medium in presence of 2 nM leucovorin. The assay is classed as cell-based, IGROV-1.

Assay [23] addresses T3, Proton-coupled folate transporter (Homo sapiens) (UniProt Q96NT5).
T3 sequence (whole entry): T1 sequence (Q96NT5 whole entry)
Put plainly: Ratio of Ki for human PCFT at pH 6.8 to Ki for human PCFT at pH 5.5 by [3H]MTX transport assay.

Structures are written as SMILES. Activity calls are given as the source filed them. The rule behind the calls is not given here.

Folate receptor alpha (Homo sapiens), sequence (P15328 25-234 limits assumed): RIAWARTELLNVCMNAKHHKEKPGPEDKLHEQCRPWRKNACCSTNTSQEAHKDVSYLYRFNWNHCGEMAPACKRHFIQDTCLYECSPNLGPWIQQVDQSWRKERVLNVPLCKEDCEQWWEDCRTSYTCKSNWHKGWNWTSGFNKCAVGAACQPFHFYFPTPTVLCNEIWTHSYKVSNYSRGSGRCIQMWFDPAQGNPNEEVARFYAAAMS

On to `Nc1nc2[nH]c(CCCCc3csc(C(=O)N[C@@H](CCC(=O)O)C(=O)O)c3)cc2c(=O)[nH]1`, for which the IC50 in the assay with IGROV-1 [1] was > 1000 nM; in the assay with IGROV-1 [2], 0.48 nM; in the assay with R2 [3], 41.5 nM; in assay [4], > 1000 nM; with KB [6], 3.4 nM; with KB [7] it was 0.39 nM. In addition, the IC50 in the assay on R2 [8] is > 1000 nM; in assay [9], 2.54 nM; in assay [11], > 1000 nM; in the assay with KB [14], 0.17 nM; in the assay with KB [20], > 1000 nM; in the assay with R2 [21], > 1000 nM. In assay [5], the relative binding affinity (RBA) is > 1. Further, the “growth inhibition (GI)” value in the assay with KB [10], in the assay on KB [12], in the assay on IGROV-1 [15] and in the assay with IGROV-1 [17] was “inactive” each time. Also, the Ki in assay [13] worked out at 390 nM; in assay [19], 28100 nM. Moreover, the “growth inhibition (GI)” value with IGROV-1 [16] and in the assay with KB [18] was “Active” throughout.

With `Nc1nc2[nH]c(CCCCc3cc(C(=O)N[C@@H](CCC(=O)O)C(=O)O)cs3)cc2c(=O)[nH]1`, the IC50 in assay [22] was 2.03 nM; in the assay on IGROV-1 [1], > 1000 nM; in the assay on IGROV-1 [2], 1.4 nM; in the assay on R2 [3] it was 63.8 nM; in assay [4], > 1000 nM; in the assay on KB [6] it was > 20 nM. Further, the IC50 was 0.16 nM in the assay with KB [7]; > 1000 nM in the assay with R2 [8]; 2.6 nM in assay [9]; > 1000 nM in assay [11]; 0.27 nM in the assay with KB [14]; > 1000 nM in the assay on KB [20]. Further, the IC50 with R2 [21] is > 1000 nM. Besides, in assay [5], the relative binding affinity (RBA) is > 1. The “growth inhibition (GI)” value in the assay on KB [10], in the assay with KB [12], with IGROV-1 [15] and with IGROV-1 [17] was “inactive” throughout. Further, the inhibitory constant (Ki) worked out at 420 nM in assay [13] and 30700 nM in [19]. The “growth inhibition (GI)” value in the assay with IGROV-1 [16] and with KB [18] was “Active” each time. Besides, the Ratio Ki in assay [23] was determined as 70.
